Rows were chosen to be rich in hits. Some 2.9% of all compounds tested hit in one or more screens of this group.
b-catenin transl = modulators of beta-catenin nuclear translocation, primary screen, imaging, HeLa cells, immunofluorescence, high-content. nuclear translocation activity, % at 5 µM. actives 0.3% (n = 190,000). AID 1665, 2009;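 active means nuclear translocation activity above 50% at 5 µM, with a well cell count of 50 or more; inconclusive means wells under 50 cells across six images, flagged as toxic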;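 further: per-cell ratio of nuclear to cytoplasmic median beta-catenin stain intensity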
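Test system: human HeLa cells, endogenous beta-catenin. Times: 24 h compound exposure, 37°C. Measured by: beta-catenin immunofluorescence imaging with DAPI.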
Insulin prom up = insulin promoter activators in MIN6 cells, imaging, high-content screening, mouse beta cells | z-score at 5 µM | MIN6 insulin promoter-GFP reporter; hits give high values | actives 0.3% (n = 190,000) | AID 1625, 2009;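 active means z-score above 3 at 5 µM with at least 500 cells counted in the well; inconclusive means wells under 500 cells, flagged as cytotoxic or low count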
Autophagy mod = autophagy modulators in MEF cells, primary screen, imaging, high-content, MEF GFP-LC3. MEF GFP-LC3 puncta imaging; test concentration mostly 10 µM. calls only at 10 µM (by protocol). actives 0.98% (n = 190,000);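 active means percentage of spot-positive cells more than 3 SD above its plate mean, without a fluorescence outlier flag or 80% toxicity; inconclusive means no clear call, values can overlap the other calls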
Wee1 stabilizer = Wee1 degradation inhibitors, primary screen, cell-based, HeLa, Wee1K328M-luciferase, luminescence; Wee1-like protein kinase (Homo sapiens), P30291; HeLa Luc-Wee1K328M stability; 100% = proteasome inhibitor MG132 effect; reporter increase, % at 5 µM; actives 1.2% (n = 220,000);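 active means activation above the mean of all tested compounds plus 3 SD, set per screening run, cut at about 8.8% in these data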;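 further: cells exposed to compound for 20 h before luminescence read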
Target sequence (P30291 whole entry K328M): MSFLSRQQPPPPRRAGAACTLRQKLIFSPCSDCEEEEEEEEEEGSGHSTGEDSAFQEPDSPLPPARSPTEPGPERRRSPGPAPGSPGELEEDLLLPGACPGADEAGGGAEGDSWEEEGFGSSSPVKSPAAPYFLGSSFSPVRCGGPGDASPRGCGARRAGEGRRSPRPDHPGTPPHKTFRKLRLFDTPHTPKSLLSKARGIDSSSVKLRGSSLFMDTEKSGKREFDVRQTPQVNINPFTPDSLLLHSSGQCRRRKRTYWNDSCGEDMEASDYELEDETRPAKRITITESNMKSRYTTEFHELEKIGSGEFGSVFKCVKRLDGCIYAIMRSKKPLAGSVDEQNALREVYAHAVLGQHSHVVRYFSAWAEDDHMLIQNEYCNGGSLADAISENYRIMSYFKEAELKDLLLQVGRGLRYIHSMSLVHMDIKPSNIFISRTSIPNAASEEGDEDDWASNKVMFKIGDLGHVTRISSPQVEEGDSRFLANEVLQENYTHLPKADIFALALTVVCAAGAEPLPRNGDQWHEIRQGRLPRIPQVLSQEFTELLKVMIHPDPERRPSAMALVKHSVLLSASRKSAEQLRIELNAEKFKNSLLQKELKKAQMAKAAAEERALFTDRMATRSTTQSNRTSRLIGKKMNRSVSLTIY
MT stabilize HCS = microtubule stabilizers in HeLa cells, primary screen, imaging, high-content imaging. % tubulin-high responders, % at 10 µM. actives 0.83% (n = 200,000). HeLa tubulin immunostaining HCS, 24 h; share of cells brighter than vehicle mean+2SD;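 active means plate Z-score above 3 for both tubulin-high and condensed-nucleus cell shares, with cell loss under 80%, at 10 µM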;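 further: anti alpha tubulin signal scored within the nucleus-defined area of each cell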
Large screens that a line does not name were inactive.

S=C(CN1CCCC1=S)NCCc1ccccc1	none (no result: Autophagy mod, MT stabilize HCS)
COc1ccccc1C1=NOC(COc2ccc3c(C)cc(=O)oc3c2)C1 (stereo not given)	b-catenin transl 96 (no result: Insulin prom up, Autophagy mod, MT stabilize HCS)
CCCc1nn(C)c(C(=O)Nc2ccc(CC)cc2)c1Cl	none
COc1ccc(OC)c2c1sc(=NC(=O)c1cccc(N3C(=O)CCC3=O)c1)n2C	Autophagy mod active
CCOC(=O)c1c(C)c(C(=O)Nc2ccc(N(C)C)cc2)c(C)n1CC	MT stabilize HCS 13
c1ccc(CN2CCC(Nc3nc(-c4cccs4)nc4ccccc34)CC2)cc1	Autophagy mod active
O=C(NC1CCSC1=O)C1CCCCC1 (stereo not given)	none
O=C1c2cccc3c(N4CCCCC4)ccc(c23)C(=O)N1CCO	Autophagy mod active
COc1ccc(-c2c(C(F)(F)F)nn(C)c2NC(=O)CSCC(=O)O)cc1	none (no result: Autophagy mod, MT stabilize HCS)
Cc1nn2c(-c3ccccn3)ccnc2c1Cl	none
Cc1cc(C(=O)COc2ccc(-c3nnco3)cc2)c(C)n1Cc1ccccc1	none
CCOC(=O)c1ccc(N2CCOCC2)c(NC(=O)COCC(=O)O)c1	none (no result: Autophagy mod, MT stabilize HCS)
COc1cc2c(cc1OC)-c1nncn1C(C)(C)C2	Insulin prom up 3.8
Cc1cc2c(cc1C)C(c1cc(Br)ccc1F)CC(=O)N2 (stereo not given)	MT stabilize HCS 27
CC(Sc1nnc(-c2cccs2)n1Cc1ccccc1)C(=O)NCc1ccc2c(c1)OCO2 (stereo not given)	Wee1 stabilizer 10 (no result: b-catenin transl, Insulin prom up)
COc1ccc(/C=N/NC(=O)CCSc2nc3ccccc3s2)cc1	b-catenin transl 131, MT stabilize HCS 29
COc1ccccc1CNc1nc2nc(C)c(C)c(=O)n2[nH]1	none
Cc1ccc(Cl)cc1NC(=O)CCN1C(=O)C2C3CCC(C3)C2C1=O (stereo not given)	none
Cc1cc(C)cc(-n2c(=O)c3sccc3n(CC(=O)NCc3ccco3)c2=O)c1	Insulin prom up 4.64
Cc1cccc2sc(NS(C)(=O)=O)nc12	none
COc1ccc(S(=O)(=O)N2c3ccccc3OCC2C)cc1 (stereo not given)	b-catenin transl 111, MT stabilize HCS 18
Cc1ccc2cc3c(nc2c1)OCC3	none (no result: Autophagy mod, MT stabilize HCS)
N#C/C(=C\c1ccc(C#N)cc1)C(=O)c1ccccc1	none (no result: Autophagy mod, MT stabilize HCS)
CCN(CC)c1ccc(/C=N/Nc2nc3ccccc3[nH]2)cc1	Autophagy mod active
Cn1c2c(c(=O)[nH]c1=O)C(c1cccc(O)c1)C1=C(N2)c2ccccc2C1=O (stereo not given)	MT stabilize HCS 20
CCN1C(=O)/C(=C/C=C2/SCCN2C)SC1=S	none
Cc1cc(C(=O)OCC(=O)c2cccc([N+](=O)[O-])c2)c2ccccc2n1	Wee1 stabilizer 9.5
COc1cc(OC)c(NC(=O)c2c(-c3ccccc3)noc2C)cc1Cl	none
Cc1ncsc1C(=O)Nc1nc2c(s1)CCCC2	none
COc1ccc(C2C3=C(CC(C)(C)CC3=O)Nc3cc4c(cc32)OCO4)cc1 (stereo not given)	none
O=C(CSc1nnc(Cn2cnc3ccccc32)o1)Nc1cccc2ccccc12	none
CCN1C(=O)/C(=C/C=C2/Sc3ccccc3N2CCO)SC1=S	none (no result: b-catenin transl)
Cc1c(Nc2cc(N3CCOCC3)c3nonc3c2[N+](=O)[O-])c(=O)n(-c2ccccc2)n1C	none
CCOC(=O)C1=C(c2ccccc2)NC(SCC(=O)Nc2ccc(C)cc2)=C(C#N)C1c1ccco1 (stereo not given)	none
Nc1c(C(=O)Nc2nc3ccccc3s2)sc2nc(-c3cccs3)ccc12	Autophagy mod active (no result: Insulin prom up)
CCC(=NCCc1c(C)[nH]c2ccc(OC(F)(F)F)cc12)C1=C(O)CC(c2ccccc2)CC1=O (stereo not given)	none
O=C(N/N=C/c1ccccc1)c1n[nH]c2c1CCCC2	none
CCN(CC(=O)NC(C)(C)C)C(=O)CCl	none
CC1=C(C(=O)Nc2ccccc2F)C(c2ccsc2)C2=C(CC(C)(C)CC2=O)N1 (stereo not given)	MT stabilize HCS 15 (no result: Insulin prom up)
CC(=O)c1sc2nc(-c3cccs3)ccc2c1N	none (no result: b-catenin transl)
Cc1ccc(-c2ccc(/C=C(\C#N)C(=O)Nc3cc(C)nn3-c3ccccc3)o2)cc1	Autophagy mod active (no result: Insulin prom up)
COc1cccc(/C=N/NC(=O)C(=O)N/N=C/c2cccc(OC)c2O)c1O	none

Screens from PubChem.
